# Results: ChEMBL document CHEMBL4765404, “Identification of benzofused five-membered sultams, potent dual NOD1/NOD2 antagonists in vitro and in vivo” (Eur J Med Chem, 2020)
# pIC50: −log10 of the molar value.
# Molecular target: T1, Nucleotide-binding oligomerization domain-containing protein 2 (Homo sapiens, UniProt Q9HC29)
# Assay: Antagonist activity at human NOD2 in HEK-Blue hNOD2 cells assessed as secreted alkaline phosphatase reporter activity preincubated for 3 hrs followed by stimulated with MDP for 20 hrs by Spectrophotometer method
# Type: cell-based
# Conditions: not given
# T1 sequence (Q9HC29 whole entry, the tested form may be a part): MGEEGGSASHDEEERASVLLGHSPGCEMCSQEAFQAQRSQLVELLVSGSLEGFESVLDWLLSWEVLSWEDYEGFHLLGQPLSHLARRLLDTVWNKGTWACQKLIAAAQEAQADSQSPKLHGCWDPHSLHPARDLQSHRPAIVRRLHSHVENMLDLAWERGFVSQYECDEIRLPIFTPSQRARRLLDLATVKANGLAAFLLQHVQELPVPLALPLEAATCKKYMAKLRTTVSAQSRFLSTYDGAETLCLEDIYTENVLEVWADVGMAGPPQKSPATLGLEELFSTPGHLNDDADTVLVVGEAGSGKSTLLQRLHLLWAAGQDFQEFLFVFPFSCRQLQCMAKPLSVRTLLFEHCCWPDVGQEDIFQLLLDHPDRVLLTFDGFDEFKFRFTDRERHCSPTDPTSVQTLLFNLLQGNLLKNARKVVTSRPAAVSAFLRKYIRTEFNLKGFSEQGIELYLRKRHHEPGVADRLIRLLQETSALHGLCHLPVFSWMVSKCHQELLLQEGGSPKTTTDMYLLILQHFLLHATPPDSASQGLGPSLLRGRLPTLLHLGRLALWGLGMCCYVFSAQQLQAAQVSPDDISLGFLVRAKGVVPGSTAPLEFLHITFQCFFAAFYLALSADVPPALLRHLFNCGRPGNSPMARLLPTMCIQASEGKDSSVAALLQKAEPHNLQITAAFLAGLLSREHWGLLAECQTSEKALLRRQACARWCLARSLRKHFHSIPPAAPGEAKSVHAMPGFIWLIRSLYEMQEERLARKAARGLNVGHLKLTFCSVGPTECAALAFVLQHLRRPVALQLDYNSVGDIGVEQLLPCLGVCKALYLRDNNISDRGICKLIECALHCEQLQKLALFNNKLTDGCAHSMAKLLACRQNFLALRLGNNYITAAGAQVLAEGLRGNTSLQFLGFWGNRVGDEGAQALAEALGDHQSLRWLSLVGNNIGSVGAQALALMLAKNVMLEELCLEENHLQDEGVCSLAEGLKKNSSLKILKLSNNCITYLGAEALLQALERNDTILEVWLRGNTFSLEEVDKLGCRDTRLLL
row,SMILES,pIC50
1,CCCCc1noc(CC2c3cccc(C)c3S(=O)(=O)N2C(=O)c2cccc(C(F)(F)F)c2)n1 (stereo not drawn),5.24
2,CCCCc1nnc(CC2c3cccc(C)c3S(=O)(=O)N2C(=O)c2cccc(C(F)(F)F)c2)o1 (stereo not drawn),5.33
3,CCCCOC(=O)CC1c2cc(OC)cc(OC)c2S(=O)(=O)N1C(=O)c1ccc(C(F)(F)F)cc1 (stereo not drawn),5.40

# Results, then the molecule that gave them:
row,pIC50,SMILES
1,5.37,CCCCOC(=O)CC1c2cccc(C(=O)OCCCC)c2S(=O)(=O)N1C(=O)c1ccc(C(F)(F)F)cc1 (stereo not drawn)
2,5.01,CCCCOC(=O)CC1c2ccc(Cl)c(C)c2S(=O)(=O)N1C(=O)c1ccc(C(F)(F)F)cc1 (stereo not drawn)
3,5.39,CCCCOC(=O)CC1c2c(F)ccc(C)c2S(=O)(=O)N1C(=O)c1ccc(C(F)(F)F)cc1 (stereo not drawn)
4,5.76,CCCCOC(=O)CC1c2cccc(C)c2S(=O)(=O)N1C(=O)c1ccc(Cl)cc1 (stereo not drawn)
5,5.45,COC(=O)CC1c2cccc(C)c2S(=O)(=O)N1C(=O)c1ccc(C(F)(F)F)cc1 (stereo not drawn)
6,6.32,CCCCOC(=O)CC1c2cccc(C)c2S(=O)(=O)N1C(=O)c1ccccc1C(F)(F)F (stereo not drawn)
7,5.93,CCCCOC(=O)CC1c2cccc(C)c2S(=O)(=O)N1C(=O)c1ccc(C(F)(F)F)cc1 (stereo not drawn)
8,6.03,CCCCOC(=O)CC1c2cccc(C)c2S(=O)(=O)N1C(=O)c1cccc(C(F)(F)F)c1 (stereo not drawn)
9,5.26,CCCCOC(=O)CC1c2cccc(C)c2S(=O)(=O)N1C(=O)c1ccc(C#N)cc1 (stereo not drawn)
10,5.17,CCCCOC(=O)CC1c2cc(F)cc(C)c2S(=O)(=O)N1C(=O)c1ccc(C(F)(F)F)cc1 (stereo not drawn)
11,5.63,CCCCOC(=O)CC1c2cccc(C)c2C(=O)N1C(=O)c1ccc(C(F)(F)F)cc1 (stereo not drawn)
12,5.73,CCCCOC(=O)CC1c2cc(C)cc(C)c2S(=O)(=O)N1C(=O)c1ccc(C(F)(F)F)cc1 (stereo not drawn)
13,5.33,Cc1cccc2c1S(=O)(=O)N(C(=O)c1ccc(C(F)(F)F)cc1)C2CC(=O)OC(C)(C)C (stereo not drawn)
14,5.86,CCCCOC(=O)CC1c2cccc(Cl)c2S(=O)(=O)N1C(=O)c1ccc(C(F)(F)F)cc1 (stereo not drawn)
15,5.15,CCCCOC(=O)CC1c2c(OC)ccc(OC)c2S(=O)(=O)N1C(=O)c1ccc(C(F)(F)F)cc1 (stereo not drawn)

# Tested on: not listed separately
# Assay: Cytotoxicity against human HEK-Blue hNOD2 cells assessed as cell viability measured by SRB assay
# Type: cell-based
# Conditions: not given
# Procedure, shortened: (§1)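 Run on the same HEK-Blue hNOD1 (C12-iE-DAP 50 ng/mL) or hNOD2 (MDP 100 ng/mL) wells after SEAP readout, following 3 h compound plus 20 h stimulation. Cells fixed in 80% TCA, 4 °C, 1 h; SRB in 1% acetic acid, 10 min; washed, dried; dye dissolved in 10 mM Tris base; A515. Growth inhibition = (C−T)/C × 100, n = 3.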
row,SMILES,Activity
1,CCCCOC(=O)CC1c2cccc(C)c2S(=O)(=O)N1C(=O)c1cccc(C(F)(F)F)c1 (stereo not drawn),Non-Toxic

# Molecular target: T1, Nucleotide-binding oligomerization domain-containing protein 2
# Assay: Antagonist activity at human NOD2 in HEK-Blue hNOD2 cells assessed as reduction in secreted alkaline phosphatase reporter activity at 10 uM preincubated for 3 hrs followed by stimulated with MDP for 20 hrs by Spectrophotometer method
# Type: cell-based
# Conditions: not given
row,SMILES,inhibition [%]
1,CCCCOC(=O)CC1c2cccc(C)c2S(=O)(=O)N1S(C)(=O)=O (stereo not drawn),5.29
2,CCCCOC(=O)CC1c2cccc(C)c2S(=O)(=O)N1/C=C\C(=O)OCC (stereo not drawn),20.6
3,CCCCOC(=O)/C=C/c1cc(C)cc2c1S(=O)(=O)N(C(=O)c1ccc(C(F)(F)F)cc1)C2CC(=O)OCCCC (stereo not drawn),31.4
4,Cc1cccc2c1S(=O)(=O)N(C(=O)c1ccc(C(F)(F)F)cc1)C2CC(=O)Nc1ccccc1 (stereo not drawn),30.3
5,CCCCOC(=O)CC1c2cccc(C)c2S(=O)(=O)N1C(=O)/C=C/c1ccc(Cl)cc1 (stereo not drawn),35
6,C=CCN1C(CC(=O)OCCCC)c2cccc(C)c2S1(=O)=O (stereo not drawn),5.52
7,CCCCOC(=O)CC1c2cccc(C)c2S(=O)(=O)N1CC (stereo not drawn),-1
8,CCCCOC(=O)CC1c2cccc(C)c2S(=O)(=O)N1C (stereo not drawn),4.63
9,CCCCOC(=O)CC1c2cccc(C)c2S(=O)(=O)N1C(=O)c1ccco1 (stereo not drawn),1.83
10,CCCCOC(=O)CC1c2cccc(C)c2S(=O)(=O)N1C(C)=O (stereo not drawn),6.59
11,CCCCOC(=O)CC1c2cccc(C)c2S(=O)(=O)N1CCCC (stereo not drawn),9.07
12,CCCCOC(=O)CC1c2cccc(C)c2S(=O)(=O)N1C(=O)OC (stereo not drawn),-0.67

# Now from value to molecule:
row,inhibition [%],SMILES
1,54.4,CCCCOC(=O)/C=C1\c2cccc(C)c2S(=O)(=O)N1C(=O)c1ccc(C(F)(F)F)cc1
2,17.7,CCCCNC(=O)CC1c2cccc(C)c2S(=O)(=O)N1C(=O)c1ccc(C(F)(F)F)cc1 (stereo not drawn)
3,24.3,CCCCOC(=O)CC1c2cccc(C)c2S(=O)(=O)N1C(=O)c1ccccc1 (stereo not drawn)
4,-9.14,Cc1cccc2c1S(=O)(=O)N(C(=O)c1ccc(C(F)(F)F)cc1)C2CC(N)=O (stereo not drawn)
5,7.2,CCCCOC(=O)CC1c2cccc(C)c2S(=O)(=O)N1CC(=O)c1ccc(C(F)(F)F)cc1 (stereo not drawn)
6,10.3,Cc1cccc2c1S(=O)(=O)N(C(=O)c1ccc(C(F)(F)F)cc1)C2CC(=O)O (stereo not drawn)

# Same assay, conditions: filed as antagonist
row,inhibition [%],SMILES
1,55.5,CCCCOC(=O)CC1c2cccc(C)c2S(=O)(=O)N1C(=O)c1ccc(C)cc1 (stereo not drawn)
2,45.9,CCCCOCCC1c2cccc(C)c2S(=O)(=O)N1C(=O)c1ccc(C(F)(F)F)cc1 (stereo not drawn)
3,41.4,CCCCOC(=O)CC1c2cccc(C)c2S(=O)(=O)N1Cc1ccccc1 (stereo not drawn)
4,42.5,CCCCOC(=O)CC1c2cccc(C)c2S(=O)(=O)N1Cc1ccc(C(F)(F)F)cc1 (stereo not drawn)
5,60,CCCCOC(=O)CC1c2cccc(C)c2S(=O)(=O)N1NC(=O)c1ccc(C(F)(F)F)cc1 (stereo not drawn)

# Tested on: not listed separately
# Assay: Cytotoxicity against human HEK-Blue hNOD1 cells assessed as cell viability measured by SRB assay
# Type: cell-based
# Conditions: not given
# Procedure, shortened: as §1
row,SMILES,Activity
1,CCCCOC(=O)CC1c2cccc(C)c2S(=O)(=O)N1C(=O)c1cccc(C(F)(F)F)c1 (stereo not drawn),Non-Toxic
